ChEMBL document CHEMBL4033800, “Further Developments of the Phenyl-Pyrrolyl Pentane Series of Nonsteroidal Vitamin D Receptor Modulators as Anticancer Agents” (J Med Chem, 2018)

Assays:
[1] = AUC in Sprague-Dawley rat at 20 mg/kg, ip measured up to 48 hrs post administration by HPLC analysis; format: ADME, organism-based; parameters: time < 48 hr, dose 20 mg/kg, route intraperitoneal; details: in vivo
Method in brief: (§1)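 Male Sprague-Dawley rats (180−220 g), 4 per group, dosed at 5 mg/kg i.v., 20 mg/kg i.p. or 20 mg/kg p.o. Parameters given as mean ± SD (n = 4).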

MCF7 [2] = experiment: Induction of cell cycle arrest in human MCF7 cells assessed as accumulation at G2/M phase at 1 uM after 24 hrs by propidium iodide-staining based flow cytometry (reference value: 12.41%); format: functional
[3] = Half life in Sprague-Dawley rat at 5 mg/kg, iv by HPLC analysis; format: ADME, organism-based; details: in vivo; method in brief: as §1
MCF7 [4] = experiment: Induction of apoptosis in human MCF7 cells assessed as late apoptotic cells at 1 uM after 24 hrs by Annexin V-FITC/propidium iodide-staining based flow cytometry (reference value: 0.062%); format: functional
[5] = AUC in Sprague-Dawley rat at 20 mg/kg, po measured up to 48 hrs post administration by HPLC analysis; format: ADME, organism-based; parameters: time < 48 hr, dose 20 mg/kg, route oral; details: in vivo; method in brief: as §1
[6] = Half life in Sprague-Dawley rat at 20 mg/kg, po by HPLC analysis; format: ADME, organism-based; details: in vivo; method in brief: as §1
[7] = Clearance in Sprague-Dawley rat at 20 mg/kg, ip by HPLC analysis; format: ADME, organism-based; details: in vivo; method in brief: as §1
[8] = Clearance in Sprague-Dawley rat at 20 mg/kg, po by HPLC analysis; format: ADME, organism-based; details: in vivo; method in brief: as §1
MCF7 [9] = experiment: Antiproliferative activity against human MCF7 cells after 48 hrs by MTT assay; format: functional, cell-based; details: MCF7, 48 h
[10] = MRT in Sprague-Dawley rat at 20 mg/kg, ip by HPLC analysis; format: ADME, organism-based; details: in vivo; method in brief: as §1
PC-3 = experiment: Antiproliferative activity against human PC3 cells after 48 hrs by MTT assay; format: functional, cell-based; details: PC-3, 48 h
Vitamin D3 receptor = target: T1, Vitamin D3 receptor (Homo sapiens, UniProt P11473); experiment: Displacement of fluormone VDR red from human full length VDR after 4 hrs by fluorescence polarization assay
T1 sequence (P11473 whole entry): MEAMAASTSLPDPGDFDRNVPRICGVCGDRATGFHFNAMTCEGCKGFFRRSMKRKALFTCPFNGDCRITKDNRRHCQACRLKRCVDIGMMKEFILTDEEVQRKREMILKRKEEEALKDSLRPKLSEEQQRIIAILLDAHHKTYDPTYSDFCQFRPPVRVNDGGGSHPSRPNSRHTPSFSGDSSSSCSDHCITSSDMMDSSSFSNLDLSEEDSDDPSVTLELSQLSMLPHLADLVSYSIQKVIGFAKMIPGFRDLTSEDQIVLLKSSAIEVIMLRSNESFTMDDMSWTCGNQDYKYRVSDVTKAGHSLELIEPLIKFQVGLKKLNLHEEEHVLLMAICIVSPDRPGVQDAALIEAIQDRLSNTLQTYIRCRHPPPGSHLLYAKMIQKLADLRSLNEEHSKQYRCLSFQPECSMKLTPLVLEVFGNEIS

L02 = experiment: Antiproliferative activity against human L02 cells after 48 hrs by MTT assay; format: cell-based; details: L02, 48 h
[11] = Clearance in Sprague-Dawley rat at 5 mg/kg, iv measured up to 48 hrs post administration by HPLC analysis; format: ADME, organism-based; details: in vivo; method in brief: as §1
[12] = MRT in Sprague-Dawley rat at 20 mg/kg, po by HPLC analysis; format: ADME, organism-based; details: in vivo; method in brief: as §1
MCF7 [13] = experiment: Induction of cell cycle arrest in human MCF7 cells assessed as accumulation at G0/G1 phase at 1 uM after 24 hrs by propidium iodide-staining based flow cytometry (reference value: 56.03%); format: functional
[14] = AUC in Sprague-Dawley rat at 5 mg/kg, iv measured up to 48 hrs post administration by HPLC analysis; format: ADME, organism-based; parameters: dose 5 mg/kg, time < 48 hr, route intravenous; details: in vivo; method in brief: as §1
[15] = Half life in Sprague-Dawley rat at 20 mg/kg, ip by HPLC analysis; format: ADME, organism-based; details: in vivo; method in brief: as §1
Caco-2 = experiment: Antiproliferative activity against human Caco2 cells after 48 hrs by MTT assay; format: functional, cell-based; details: Caco-2, 48 h
[16] = MRT in Sprague-Dawley rat at 5 mg/kg, iv by HPLC analysis; format: ADME, organism-based; details: in vivo; method in brief: as §1
[17] = Oral bioavailability in Sprague-Dawley rat at 20 mg/kg measured up to 48 hrs after administration by HPLC analysis; format: ADME, organism-based; details: in vivo; method in brief: as §1
MCF7 [18] = experiment: Induction of cell cycle arrest in human MCF7 cells assessed as accumulation at S phase at 1 uM after 24 hrs by propidium iodide-staining based flow cytometry (reference value: 31.55%); format: functional
[19] = Bioavailability in Sprague-Dawley rat at 20 mg/kg, ip measured up to 48 hrs after administration by HPLC analysis; format: ADME, organism-based; details: in vivo; method in brief: as §1
MCF7 [20] = experiment: Induction of apoptosis in human MCF7 cells assessed as early apoptotic cells at 1 uM after 24 hrs by Annexin V-FITC/propidium iodide-staining based flow cytometry (reference value: 1.74%); format: functional
MCF7 [21] = experiment: Induction of apoptosis in human MCF7 cells assessed as necrotic cells at 1 uM after 24 hrs by Annexin V-FITC/propidium iodide-staining based flow cytometry (reference value: 0.031%); format: functional
MCF7 [22] = experiment: Induction of apoptosis in human MCF7 cells assessed as viable cells at 1 uM after 24 hrs by Annexin V-FITC/propidium iodide-staining based flow cytometry (reference value: 98.2%); format: functional; details: MCF7, 24 h, read-out: Activity
HepG2 = experiment: Antiproliferative activity against human HepG2 cells after 48 hrs by MTT assay; format: functional, cell-based; details: HepG2, 48 h

SMILES: CCn1c(C(=O)NC(C)CO)ccc1C(CC)(CC)c1ccc(OCC(O)C(C)(C)C)c(C)c1 (configuration not stated)
- AUC at 48 h [1]: 24800 ng·h/mL
- Activity (MCF7 [2]): 12.52%
- half-life [3]: 2.44 h
- Activity (MCF7 [4]): 2.78%
- AUC at 48 h [5]: 13500 ng·h/mL
- half-life [6]: 6.89 h
- CL/F [7]: 13.5 mL/min
- CL/F [8]: 25 mL/min
- IC50 (MCF7 [9]): 2.8 µM
- MRT [10]: 8.15 h
- IC50 (PC-3): 17.4 µM
- IC50 (Vitamin D3 receptor): 0.228 µM
- IC50 (L02): 17.4 µM
- clearance [11]: 6.83 mL/min
- MRT [12]: 10.8 h
- Activity (MCF7 [13]): 63.03%
- AUC at 48 h [14]: 13400 ng·h/mL
- half-life [15]: 3.96 h
- IC50 (Caco-2): > 50 µM
- MRT [16]: 2.82 h
- bioavailability [17]: 25.2%
- Activity (MCF7 [18]): 24.45%
- bioavailability [19]: 46.2%
- Activity (MCF7 [20]): 7.58%
- Activity (MCF7 [21]): 0.15%
- viability at 1 µM (MCF7 [22]): 89.5%

SMILES: CCn1c(C(=O)Nc2ccc(OC(F)(F)F)cc2)ccc1C(CC)(CC)c1ccc(OCCC(O)(CC)CC)c(C)c1
- IC50 (MCF7 [9]): > 50 µM
- IC50 (PC-3): > 50 µM
- IC50 (L02): > 50 µM
- IC50 (Caco-2): > 50 µM
- IC50 (HepG2): > 50 µM

SMILES: CCn1c(C(=O)Nc2cccc(C(F)(F)F)c2)ccc1C(CC)(CC)c1ccc(OCCC(O)(CC)CC)c(C)c1
- IC50 (MCF7 [9]): > 50 µM
- IC50 (PC-3): 23.8 µM
- IC50 (L02): > 50 µM
- IC50 (Caco-2): > 50 µM
- IC50 (HepG2): > 50 µM

SMILES: CCn1c(C(=O)NCCN(C)C)ccc1C(CC)(CC)c1ccc(OCCC(O)(CC)CC)c(C)c1
- IC50 (MCF7 [9]): 0.43 µM
- IC50 (PC-3): 0.87 µM
- IC50 (L02): 0.99 µM
- IC50 (Caco-2): 1.14 µM
- IC50 (HepG2): 0.24 µM

SMILES: CCn1c(C(=O)N(C)CCO)ccc1C(CC)(CC)c1ccc(OCCC(O)(CC)CC)c(C)c1
- IC50 (MCF7 [9]): 2.87 µM
- IC50 (PC-3): 3.09 µM
- IC50 (L02): 2.05 µM
- IC50 (Caco-2): 0.074 µM
- IC50 (HepG2): 0.51 µM

SMILES: CCn1c(C(=O)NC(CC(=O)O)C(=O)OC)ccc1C(CC)(CC)c1ccc(OCCC(O)(CC)CC)c(C)c1 (configuration not stated)
- IC50 (MCF7 [9]): 10.2 µM
- IC50 (PC-3): 11.2 µM
- IC50 (L02): 7.59 µM
- IC50 (Caco-2): 25.2 µM
- IC50 (HepG2): 10.7 µM

SMILES: CCn1c(C(=O)NCCN)ccc1C(CC)(CC)c1ccc(OCCC(O)(CC)CC)c(C)c1
- IC50 (MCF7 [9]): 0.67 µM
- IC50 (PC-3): 2.42 µM
- IC50 (L02): 2.94 µM
- IC50 (Caco-2): 1.74 µM
- IC50 (HepG2): 1.59 µM

SMILES: CCn1c(C(=O)NCC#N)ccc1C(CC)(CC)c1ccc(OCCC(O)(CC)CC)c(C)c1
- IC50 (MCF7 [9]): > 50 µM
- IC50 (PC-3): 17.8 µM
- IC50 (Vitamin D3 receptor): 0.825 µM
- IC50 (L02): > 50 µM
- IC50 (Caco-2): > 50 µM
- IC50 (HepG2): > 50 µM

SMILES: CCC(C)C(NC(=O)c1ccc(C(CC)(CC)c2ccc(OCCC(O)(CC)CC)c(C)c2)n1CC)C(=O)O (configuration not stated)
- IC50 (MCF7 [9]): 11.3 µM
- IC50 (PC-3): 13.8 µM
- IC50 (L02): 9.99 µM
- IC50 (Caco-2): 20 µM
- IC50 (HepG2): 2.62 µM

SMILES: C=CCN(C)C(=O)c1ccc(C(CC)(CC)c2ccc(OCCC(O)(CC)CC)c(C)c2)n1CC
- IC50 (MCF7 [9]): > 50 µM
- IC50 (PC-3): 12.8 µM
- IC50 (L02): 1.19 µM
- IC50 (Caco-2): > 50 µM
- IC50 (HepG2): > 50 µM

SMILES: CCn1c(C(=O)Oc2ccc(CC(=O)OC)cc2)ccc1C(CC)(CC)c1ccc(OCCC(O)(CC)CC)c(C)c1
- IC50 (MCF7 [9]): > 50 µM
- IC50 (PC-3): > 50 µM
- IC50 (L02): > 50 µM
- IC50 (Caco-2): > 50 µM
- IC50 (HepG2): > 50 µM

SMILES: CCn1c(C(=O)NC(CO)CCO)ccc1C(CC)(CC)c1ccc(OCCC(O)(CC)CC)c(C)c1 (configuration not stated)
- IC50 (MCF7 [9]): 31.4 µM
- IC50 (PC-3): 8.76 µM
- IC50 (L02): 3.04 µM
- IC50 (Caco-2): 40.2 µM
- IC50 (HepG2): 24.8 µM
